In the library only some 1.7% were active in any assay of this set; here they are far more common.
Neddyl block: blocks human cullin neddylation; TR-FRET cullin neddylation, biochemical; inhibition, % at 25 µM; actives 0.58% (n = 360,000); AID 651699; in the data active = inhibition above about 36%
Efflux pump inh: inhibitors of Candida antifungal efflux pumps expressed in yeast. inhibition, % at 10 µM. actives 0.44% (n = 330,000). S. cerevisiae Candida pump triplex, Nile Red efflux. AID 485275;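 active = plate passing quality check with inhibition over a set limit, or well fluorescence over plate mean plus 4 SD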;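 also: Nile Red retained in pooled yeast measured as flow cytometry median fluorescence; higher means more Nile Red kept so more efflux inhibition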
Arr AP2 block: blocks beta-arrestin peptide binding to AP2 adaptin; FITC-arrestin peptide / GST-AP2 beads, flow cytometry; AP2 beta2 appendage carries R879A mutation; inhibition, % at 10 µM; actives 0.31% (n = 340,000); AID 504490;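 active = inhibition above a set limit, near 3 SD of compounds lacking own fluorescence, cut at about 54% in these data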
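System: GST-AP2 R879A bound to glutathione beads, E. coli-expressed. Also added: 50 nM FITC-arrestin peptide. Schedule: compound with beads 12 min RT, then probe 1 h RT. Signal: bead flow cytometry, FITC channel. Read-out basis: percent response.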
DSG3 Ab inh: inhibitors of pemphigus antibody binding to human desmoglein-3 | P32926 | DSG3-coupled beads, scFv-anti-DSG3-GFP binding, flow cytometry; stronger effect = lower value | binding (percent of control), % at 10 µM | actives 0.48% (n = 310,000) | AID 588358;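 active = binding more than 3 SD below its plate's average and above zero; inconclusive = below that plate limit but binding exactly zero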;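 also: hits lower antibody fragment binding to DSG3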
Arr AP2 CP1: blocks beta-arrestin peptide binding to human AP2; shares compounds with Arr AP2 block; GST-AP2 beads, FITC arrestin peptide binding, flow cytometry; GST-fused beta2-adaptin appendage, R879A mutant; inhibition, % at 10 µM; actives 2% (n = 1,300);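 active = inhibition above a set limit, roughly 3 SD of non-fluorescent compound noise, cut at about 38% in these data; inactive = inhibition at or below that limit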;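 also: loss of bead fluorescence from 50 nM FITC arrestin peptide bound to appendage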
GST-FITC bead: GST-GSH bead binding interference, counter-screen | shares compounds with Arr AP2 block | GST-fluorescein binding to GSH beads, fluorescence | inhibition, % at 10 µM | actives 2% (n = 1,300) | AID 588338;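 active = inhibition above 50%, about 3 SD of the inhibition seen with non-fluorescent compounds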;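 also: fluorescein maleimide labelled GST captured on 4 micron glutathione beads; higher means more loss of bead fluorescence from quenching or blocked binding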
Large screens that a line does not name were inactive (follow-up assays come after a bar, where shown).

COc1ccccc1N(C)S(=O)(=O)c1ccc(Cl)c(C(=O)NCC2(N(C)C)CCCCC2)c1	none | Arr AP2 CP1 inactive | GST-FITC bead inactive
Cc1cccc(NC(=S)N(Cc2ccc(Cl)cc2)Cc2ccc(C(=O)O)cc2)c1	Arr AP2 block 56 | Arr AP2 CP1 inactive | GST-FITC bead inactive
COc1cc(C(=O)NNC(=O)c2cc(=O)[nH]c3ccccc23)cc(OC)c1OC	none
CCC(=O)N1CCN(c2nc(CC)nc3sc4c(c23)CCCC4)CC1	none
Cc1cc(NC(=O)CCC(=O)N(Cc2cccnc2)C(C(=O)NC(C)(C)C)c2ccccc2Cl)no1 (centres undefined)	Arr AP2 block 57 | Arr AP2 CP1 inactive | GST-FITC bead inactive
Cc1cccc2cc(CN(CCN3CCCC3)C(=O)NC3CCCCC3)c(=O)[nH]c12	none | Arr AP2 CP1 inactive | GST-FITC bead inactive
CN(C)C(CNC(=O)CCNS(=O)(=O)c1ccccc1C(F)(F)F)c1ccccc1 (centres undefined)	Arr AP2 block 58 (no result: DSG3 Ab inh) | Arr AP2 CP1 inactive | GST-FITC bead inactive
CN(C)S(=O)(=O)c1ccc(N2CCCC2)c(C(=O)NNC(=O)COc2ccccc2F)c1	none
O=C(NC(=S)Nc1ccc(NC(=O)c2cccs2)cc1)c1ccco1	none
CCn1ncc(Cl)c1C(=O)Nc1cc([N+](=O)[O-])ccc1OC	Arr AP2 block 106 | Arr AP2 CP1 inactive | GST-FITC bead inactive
COc1ccc(S(=O)(=O)N2CCN(C/C=C/c3ccccc3)CC2)cc1NC(C)=O	DSG3 Ab inh inconclusive
CCOC(=O)C1(CCOC)CCN(C(=O)Cc2ccsc2)CC1	none
COc1ccc(Cl)cc1NS(=O)(=O)c1cccc(C(=O)NCC2(N(C)C)CCCCC2)c1	none | Arr AP2 CP1 inactive | GST-FITC bead inactive
CCc1ccc2[nH]c(=O)c(CN(CCN(CC)CC)C(=O)NC3CCCCC3)cc2c1	Arr AP2 block 76 | Arr AP2 CP1 inactive | GST-FITC bead inactive
Cc1cccc(C)c1NC(=S)Nc1ccc(F)cc1	Arr AP2 block 57 | Arr AP2 CP1 inactive | GST-FITC bead inactive
O=c1c2ccccc2cnn1Cc1n[nH]c(=S)n1-c1ccc(Cl)cc1	none
Cc1ccc(/C=c2/sc3nnc(-c4ccccc4Cl)n3c2=O)o1	none
CCOC(=O)C1=C(c2ccccc2)NC(=O)NC1c1cc(Br)c(O)c(OC)c1 (centres undefined)	none
O=C(CCCC(=O)Nc1cccnc1)Nc1cccnc1	Arr AP2 block 82 | Arr AP2 CP1 inactive
O=C1CC(c2ccco2)CC(O)=C1C=NCCN1CCN(C(=S)Nc2ccccc2)CC1 (centres undefined)	Arr AP2 block 56.4 | Arr AP2 CP1 inactive | GST-FITC bead inactive
O=C(NC1CCCCC1)N(CCN1CCCC1)Cc1cc2cc3c(cc2[nH]c1=O)OCCO3	none
CCCCCOc1ccc(NC(=O)C2OC3OC(C)(C)OC3C3OC(C)(C)OC23)cc1 (centres undefined)	Arr AP2 block 107.1 | Arr AP2 CP1 inactive | GST-FITC bead inactive
CCN1CCCC1CN(Cc1cc2c(C)cc(C)cc2[nH]c1=O)C(=O)NC1CCCCC1 (centres undefined)	none | Arr AP2 CP1 inactive | GST-FITC bead inactive
Cc1cc2cc(CN(CCCN3CCOCC3)C(=O)NC3CCCCC3)c(=O)[nH]c2cc1C	none | Arr AP2 CP1 inactive | GST-FITC bead inactive
CCSc1nnc(NC(=O)C2CSC3(C)CCC(=O)N23)s1 (centres undefined)	Arr AP2 block 60.2, DSG3 Ab inh inconclusive | Arr AP2 CP1 inactive | GST-FITC bead inactive
O=C(CCNC(=O)C1CCN(S(=O)(=O)c2ccccc2)CC1)NCc1ccc(Cl)cc1	Arr AP2 block 63 | Arr AP2 CP1 inactive | GST-FITC bead inactive
C#Cc1cccc(NC(=O)Cc2cccs2)c1	Arr AP2 block 56 | Arr AP2 CP1 inactive | GST-FITC bead inactive
O=C(O)COc1ccccc1/C=N/NC(=O)Cc1csc(Nc2cccc(C(F)(F)F)c2)n1	none
S=C(NCc1ccco1)Nc1cccc(Cl)c1	Arr AP2 block 59 (no result: DSG3 Ab inh) | Arr AP2 CP1 inactive | GST-FITC bead inactive
CCOC(=O)C1CCN(c2cc3c(cc2NC(=O)c2ccccc2)n(C)c(=O)n3C)CC1	none | Arr AP2 CP1 inactive | GST-FITC bead inactive
Cc1ccc(C23CC4CC(CC(C(=O)N(C)C)(C4)C2)C3)cc1	none
CCN(CC)C(=O)c1[nH]cnc1C(=O)N[C@@H](Cc1ccccc1)C(=O)OCc1ccccc1	none

Screening data: PubChem, several laboratories
